Screening data from PubChem BioAssay.
ABCB1 block: inhibitors of human ABCB1 transporter, ABCG2 counter-screen; inhibition, % at 6.6 µM; CCRF-Adr cells, JC-1 efflux, flow cytometry; P08183; hit rate 0.067% among 190,000; in the data active = inhibition above about 40%;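 also: 0% = vehicle and 100% = reference inhibitor; higher value means more JC-1 retained so stronger ABCB1 efflux block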
Target sequence (P08183 whole entry, looked up): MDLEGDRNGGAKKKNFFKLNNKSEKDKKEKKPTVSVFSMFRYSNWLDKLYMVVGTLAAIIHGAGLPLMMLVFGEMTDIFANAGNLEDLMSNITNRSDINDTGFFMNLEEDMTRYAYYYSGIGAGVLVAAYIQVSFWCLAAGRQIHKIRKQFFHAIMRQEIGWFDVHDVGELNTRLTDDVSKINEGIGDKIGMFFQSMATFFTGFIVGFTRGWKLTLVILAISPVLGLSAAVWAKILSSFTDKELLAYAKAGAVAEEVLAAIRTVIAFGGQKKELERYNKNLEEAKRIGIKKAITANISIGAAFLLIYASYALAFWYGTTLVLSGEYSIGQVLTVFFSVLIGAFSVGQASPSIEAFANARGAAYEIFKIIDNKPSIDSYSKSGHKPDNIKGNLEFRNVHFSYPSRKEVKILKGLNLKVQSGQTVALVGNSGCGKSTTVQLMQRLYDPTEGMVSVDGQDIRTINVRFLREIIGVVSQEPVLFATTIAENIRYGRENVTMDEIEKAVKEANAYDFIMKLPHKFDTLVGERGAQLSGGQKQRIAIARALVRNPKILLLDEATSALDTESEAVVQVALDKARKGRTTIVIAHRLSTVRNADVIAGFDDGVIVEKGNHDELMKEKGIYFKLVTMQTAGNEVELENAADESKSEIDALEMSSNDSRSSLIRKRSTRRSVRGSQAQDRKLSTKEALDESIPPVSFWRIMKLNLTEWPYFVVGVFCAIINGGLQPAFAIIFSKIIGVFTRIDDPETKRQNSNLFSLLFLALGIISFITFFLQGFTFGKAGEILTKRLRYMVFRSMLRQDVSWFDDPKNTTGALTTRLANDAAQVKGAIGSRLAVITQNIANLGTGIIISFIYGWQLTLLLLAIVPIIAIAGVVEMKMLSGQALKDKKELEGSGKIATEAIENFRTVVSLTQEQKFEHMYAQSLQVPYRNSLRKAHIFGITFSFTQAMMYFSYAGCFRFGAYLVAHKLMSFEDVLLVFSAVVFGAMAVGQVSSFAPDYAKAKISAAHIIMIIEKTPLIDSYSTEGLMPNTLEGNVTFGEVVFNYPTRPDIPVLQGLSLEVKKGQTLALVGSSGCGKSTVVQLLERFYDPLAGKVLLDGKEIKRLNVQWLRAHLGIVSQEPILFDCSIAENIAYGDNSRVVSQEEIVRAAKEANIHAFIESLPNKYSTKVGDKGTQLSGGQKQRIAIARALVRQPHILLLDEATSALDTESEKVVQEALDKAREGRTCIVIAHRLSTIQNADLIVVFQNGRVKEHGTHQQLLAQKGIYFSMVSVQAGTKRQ
Rad51 HR inh: Rad51 (human) homologous recombination inhibition | hRad51 DNA strand exchange, fluorescence dequenching | inhibition, % at 10 µM | AID 1385 | hit rate 0.085% among 200,000 | Q06609;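 active = inhibition above 40% at the single screening dose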;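 also: 0% = DMSO control wells and 100% = blanks with heterologous ssDNA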
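Material: human Rad51–ssDNA filaments; Probe or stimulus: labelled 47-mer dsDNA for strand exchange; Doses: single 10 µM dose; Incubation: 37 °C 15-min filament assembly, 30-min compound preincubation, 15-min exchange; Technique: FRET fluorescence dequenching, excitation 485 nm, emission 520 nm; Measure: Fluorescence-based percent inhibition, control- and blank-normalised; Benchmarks: plate control and blank wells.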
ABCG2 inh: human ABCG2 inhibition, ABCB1 as counter-screen; Q9UNQ0; IgMXP3 cells, JC-1 efflux, flow cytometry; inhibition, % at 6.6 µM; hit rate 0.1% among 190,000;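 active = inhibition above 80%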;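 also: 0% = DMSO and 100% = nicardipine control wells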
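Times: 10 min at 25 °C | Test system: Two drug-resistant human cell lines, ABCG2 and ABCB1 | Quantity: 3 million cells/mL final, two lines in 1:1 ratio | Signal: Flow cytometry, 530 nm JC-1 signal | Dosing: Compound at 6.6 µM | Controls: Nicardipine and DMSO wells | Reagent: JC-1 as fluorescent efflux pump substrate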
HSV augment: HSV replication enhancement; HSV replication augmentation in cells, fold increase; maximum fold increase; hit rate 0.005% among 220,000; AID 1956; in the data active = maximum fold increase above about 1.5; inconclusive = no clear call, values can overlap the other calls; tested in PC3 cells
ABCB6 inh MLPCN: inhibitors of human ABC transporter ABCB6. Q9NP58. K562-ABCB6 porphyrin accumulation, flow cytometry, 1 h; active compounds read low. fluorescence ratio to DMSO, % at 10 µM. hit rate 0.19% among 360,000. AID 602162;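 active = fluorescence ratio to DMSO below 75%, the collection mean minus 3 SD; inconclusive = too few cells collected in the well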;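 also: signal is porphyrin accumulated inside mitochondria; 100% equals median channel fluorescence of DMSO control wells; lower ratio means ABCB6 inhibition with less porphyrin fluorescence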
p97 inhibitor: inhibitors of human p97 ATPase | recombinant p97 ATPase, Kinase-Glo ATP luminescence, 3 h | hit rate 0.42% among 220,000 | inhibition, % at 8 µM; in the data active = inhibition above about 15%;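 also: 0% = DMSO vehicle and 100% = wells lacking enzyme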
ABCB1 confirm: inhibits human ABCB1 efflux, confirmed at single point; shares compounds with ABCG2 inh; CCRF-Adr cells, JC-1 efflux, flow cytometry; inhibition, % at 6.6 µM; hit rate 7% among 270; AID 1451;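 active = inhibition of pump activity above 50%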;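 also: 0% = DMSO and 100% = nicardipine full pump inhibition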
ABCG2 confirm: inhibits human ABCG2 efflux, confirmed at single point; IgMXP3 cells, JC-1 efflux, flow cytometry; shares compounds with ABCG2 inh; hit rate 6% among 270; inhibition, % at 6.6 µM;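 active = inhibition above 50%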;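 also: 0% = DMSO wells and 100% = nicardipine pump inhibitor wells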
IgMXP3 autofluor: counter-screen for ABCG2 inhibitors: compound fluorescence in IgMXP3 cells | shares compounds with ABCG2 inh | compound autofluorescence 488/530 nm, flow; active compounds read high | fluorescence at 6.6 µM | hit rate 30% among 270;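 active = fluorescence in ABCG2-expressing cells above the plate's control-well mean plus 3 SD, cut at about 15 in these data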;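 also: median cell fluorescence with compound minus that of DMSO-treated control cells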
CCRF autofluor: counter-screen for ABCB1 inhibitors: compound fluorescence in CCRF-Adr cells; hit rate 30% among 270; shares compounds with ABCG2 inh; fluorescence at 6.6 µM; compound autofluorescence 488/530 nm, flow cytometry; active compounds read high;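 active = fluorescence beyond the plate control mean plus 3 SD, with a fluorescence-to-maximum score over 2, cut at about 25 in these data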
An asterisk follows results filed as active; i = inactive; ? = inconclusive; . = no result given; + = active, no number. Most compounds without a hit are left out; they make up all but 0.55% or so of the library.

SMILES | ABCB1 block | Rad51 HR inh | ABCG2 inh | HSV augment | ABCB6 inh MLPCN | p97 inhibitor | ABCB1 confirm | ABCG2 confirm | IgMXP3 autofluor | CCRF autofluor
Cc1ccc(N(CCCCN2C(=O)c3ccccc3C2=O)C(=O)c2ccc(Cl)s2)cc1 | 7 | -9 | 67 | i | 99 | -3 | 11 | 21 | -2.2 | -4.6
Cc1ccc(NC(=O)Nc2ccccc2)cc1[N+](=O)[O-] | 17 | 13 | 95* | i | 94 | 0 | 2 | 26 | -0.99 | -2.1
COCCn1c(C)cc(C(=O)CSc2cc(C)c3ccccc3n2)c1C | 3 | -6 | 92* | i | 100 | -6 | 1 | 19 | 0.71 | 2.6
CCCCN(C)C1=CC2=CC(=C(C#N)C#N)CCC2CC1 (centres undefined) | + | . | 85* | ? | 430 | -3 | 164* | 49 | 44* | 232*
COc1ccc(NC(=O)C2Cc3c(-c4ccc5c(c4)OCO5)ccnc3O2)cc1 (centres undefined) | . | . | . | . | 98 | . | . | . | . | .
CCOc1ccc(OCC)c(NC(=O)CN2CCN(c3cccc(C)c3)CC2)c1 | 3 | . | 74 | . | 90 | -7 | 10 | 30 | 1.7 | 4.5
CSc1ccccc1NC(=O)CSc1nnc(CNC(=O)c2ccccc2F)n1C | . | . | . | . | 94 | . | . | . | . | .
CC(=O)Oc1c(/C=C(\C#N)C(N)=O)[nH]c2ccccc12 | 163* | -311 | 200* | i | 127 | 3 | -18 | -1 | 132* | 272*
CN(C)c1ccc(/C=C/C(=O)c2cccc(Br)c2)cc1 | 26 | i | 42 | . | 100 | 2 | 6 | 17 | 19* | 103*
CCCCCN(C(=O)CCC(=O)OCC(=O)c1ccc(C(C)(C)C)cc1)c1c(N)n(CCCC)c(=O)[nH]c1=O | . | . | . | . | 94 | . | . | . | . | .
COc1ccc2cc(C(=O)OC(C)C)sc(=O)c2c1OC | 2 | -1 | 87* | i | 103 | -11 | 1 | 60* | -1.9 | -3.8
COC(=O)C1=C(C)NC(C)=C(C(=O)OC)C1c1ccc(-c2cccc(Cl)c2Cl)o1 | 4 | 18 | 85* | i | 101 | -3 | 8 | 6 | 0.21 | -1.3
COc1cc(-c2noc(C)c2C(=O)NCCCn2ccnc2)cc(OC)c1OC | . | . | . | . | 100 | . | . | . | . | .
COc1ccc(C(c2nnnn2-c2c(C)cccc2C)N2CCN(C/C=C/c3ccccc3)CC2)cc1 (centres undefined) | . | . | . | . | 97 | . | . | . | . | .
CCOC(=O)c1cccc(NC(=O)c2cccnc2)c1 | 0 | 5 | 2 | i | 99 | 2 | . | . | . | .
CCOC(=O)C1=C(CNCc2ccc(C)cc2)NC(=O)NC1c1cc(C)ccc1C (centres undefined) | 40 | -5 | 25 | i | 94 | 2 | 15 | 13 | -1.8 | -4.6
NC(=O)CC(NC(=O)c1cccc(Br)c1)c1ccc(NC2CCCCCCC2)c([N+](=O)[O-])c1 (centres undefined) | . | . | . | . | 101 | . | . | . | . | .
COc1cccc(CN2CCC2(C)C(=O)Nc2cnc3ccccc3c2)c1F (centres undefined) | . | . | . | . | 86 | . | . | . | . | .
COc1ccc(CCNC(=O)c2ccc(NC(=O)CC3SC(N4CCCCC4)=NC3=O)cc2)cc1 (centres undefined) | . | . | . | . | 96 | . | . | . | . | .
CCOC(=O)c1cccc(NC(=O)c2cnc3ccccc3n2)c1 | 3 | 16 | 91* | i | 93 | -1 | 2 | 68* | -0.59 | -4.4
Cc1cc(C)c(C(=O)COC(=O)CCNS(=O)(=O)c2c(Cl)cccc2Cl)cc1C | 3 | -3 | 97* | i | 100 | -8 | 10 | 47 | -1.8 | -4.9
Cc1ccc(NC(=O)CC(=O)Nc2ccc(C)cc2C)c(C)c1 | . | . | . | . | 97 | . | . | . | . | .
O=C(NCCCc1ccccc1)Nc1cccc(Cl)c1 | 0 | -6 | 94* | i | 96 | -7 | 2 | 21 | -0.04 | -1.7
CCCCN(CC)c1nc(N)c2c(N)nc(OCC)cc2c1C#N | 4 | -8 | 78 | i | 101 | 2 | 9 | 33 | -0.14 | -2.6
Cc1cccc(C(=O)O[C@@H]2[C@H](Cc3ccccc3)NS(=O)(=O)[C@H]3C[C@@H]4C=C[C@]23O4)c1 | . | . | . | . | 97 | . | . | . | . | .
SMILES | ABCB1 block | Rad51 HR inh | ABCG2 inh | HSV augment | ABCB6 inh MLPCN | p97 inhibitor | ABCB1 confirm | ABCG2 confirm | IgMXP3 autofluor | CCRF autofluor
CCOc1nc(SCCOc2ccc(C)cc2)nc(N(C)C)n1 | 3 | 0 | 103* | i | 91 | -2 | 5 | 25 | -1.3 | -0.14
O/N=C/c1ccc(-c2cc(Cl)ccc2Cl)o1 | 0 | -4 | 5 | i | 95 | 6 | . | . | . | .
COc1ccccc1CNC(=O)COc1ccccc1OC | 0 | -6 | 12 | i | 94 | 1 | . | . | . | .
CC(C)c1ccc(NC(=O)C2Cc3c(-c4cccc(F)c4)ccnc3O2)cc1 (centres undefined) | . | . | . | . | 97 | . | . | . | . | .
COCCn1c(SCC(=O)N2CCc3ccccc3C2)nc2cc(Cl)ccc2c1=O | 33 | 3 | 26 | i | 90 | 3 | 27 | 29 | -1.5 | -3.6
N#Cc1ccc(-c2ccc(OCC(=O)NCCc3ccccc3)cc2)cc1 | 0 | 8 | 82* | i | 97 | -1 | 0 | 32 | 2.8 | 31*
CCN(CC)C1=CC2=CC(=C(C#N)C#N)CCC2CC1 (centres undefined) | 84* | . | 43 | ? | 245 | -4 | 24 | 74* | 19* | 40*
CCSc1nc2cc(OC)c(OC)cc2c(=O)n1CCc1ccccc1 | 3 | -2 | 77 | i | 87 | 1 | 6 | 35 | 5.8 | 0.56
COc1ccc(NC(=S)NCc2cccn2C)cc1 | 3 | -3 | 75 | i | 96 | 2 | 1 | 12 | -2.2 | -4.4
CCC(NC(=O)CCl)c1ccc(C)cc1 (centres undefined) | 6 | -103 | 72 | i | 94 | -2 | 3 | 0 | -0.84 | 2.7
NC(=S)N/N=C/c1cccc(O)c1O | -1 | -98 | 4 | i | 105 | 5 | . | . | . | .
Cc1ccccc1OCC(=O)Nc1ccc(N2CCN(C)CC2)c(Cl)c1 | . | . | . | . | 94 | . | . | . | . | .
CCCN1C(=O)/C(=C/c2c(NCCCOC(C)C)nc3c(C)cccn3c2=O)SC1=S | 62* | -317 | 89* | ? | i | -1 | -3 | -12 | 141* | 178*
CCC(C)c1ccc(NC(=S)NCCn2cc(Br)cn2)cc1 (centres undefined) | 7 | -4 | 126* | i | 95 | 2 | 1 | 34 | -1.7 | -3.2
